These results are taken from ChEMBL document CHEMBL3763021 (Eur J Med Chem, 2016).

A short description of series [1]: Inhibition of Sonic-induced hedgehog signalling in mouse NIH3T3 cells after 48 hrs by Gli-luciferase reporter assay. It is filed as cell-based. Particulars: NIH3T3, 48 h. Summed up:
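NIH3T3 cells stably carrying a Gli-luciferase reporter were kept in DMEM with 10% FBS and 1 µg/mL puromycin, then seeded at 2×10^4 cells/well overnight at 37 °C. Compounds at 0.05–300 nM (8 concentrations) were added in medium with 0.5% FBS and 0.7 µg/mL Sonic Hh agonist, n=4 wells, for 48 h. Readout was the Firefly/Renilla luciferase ratio in lysates.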
A general note: In a reporter assay the amount or activity of a reporter protein is the signal.

Series [2] is described as follows: Half life in Sprague-Dawley rat at 5 mg/kg, po by LC/MS/MS analysis. It is filed as ADME, organism-based. The conditions noted are these: in vivo. Summed up: (§1)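 Male SD rats, 180–240 g, 3 per compound; single dose of 1 mg/kg iv or 5 mg/kg po, dosing volume 5 mL/kg. Blood was sampled from 2 min to 24 h and centrifuged at 4 °C. Plasma underwent protein precipitation, then LC/MS/MS in SRM mode with an internal standard. Parameters were derived by noncompartmental analysis.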

Series [3] can be described thus: Mean resident time (0 to t) in Sprague-Dawley rat at 5 mg/kg, po by LC/MS/MS analysis. It is filed as ADME, organism-based. The conditions noted are these: in vivo. The gist of the method: as §1
Series [4] is described as follows: Clearance in Sprague-Dawley rat at 5 mg/kg, po by LC/MS/MS analysis. It is filed as ADME, organism-based. Particulars: in vivo. The gist of the method: as §1
A further series has as its system Rattus norvegicus. Kind of series: Apparent volume of distribution in Sprague-Dawley rat at 5 mg/kg, po by LC/MS/MS analysis. The conditions noted are these: in vivo.
Series [5] is described as follows: AUC (0 to t) in Sprague-Dawley rat at 5 mg/kg, po by LC/MS/MS analysis. Type of series: ADME, organism-based. Particulars: in vivo. The gist of the method: as §1
A short description of series [6]: Cmax in Sprague-Dawley rat at 5 mg/kg, po by LC/MS/MS analysis. It is filed as ADME, organism-based. The conditions noted are these: in vivo. Details: dose 5 mg/kg, route oral. Summed up:
as §1

Series [7] is described as follows: Clearance in Sprague-Dawley rat at 1 mg/kg, iv by LC/MS/MS analysis. Particulars: in vivo. It is filed as ADME, organism-based. Summed up: as §1
Series [8] is described as follows: AUC (0 to t) in Sprague-Dawley rat at 1 mg/kg, iv by LC/MS/MS analysis. The conditions noted are these: in vivo. Type of series: ADME, organism-based. The gist of the method:
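Male SD rats, 3 per compound, 180–240 g, single iv dose at 1 mg/kg, dosing volume 5 mL/kg. Blood sampled at 2, 5, 15, 30 min and 1, 2, 4, 6, 8, 10, 24 h, then centrifuged at 4 °C. Plasma protein-precipitated and analysed by LC/MS/MS in SRM mode with internal standard. AUC(0-t) obtained by noncompartmental analysis.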

Series [9] is described as follows: Half life in Sprague-Dawley rat at 1 mg/kg, iv by LC/MS/MS analysis. It is filed as ADME, organism-based. Particulars: in vivo. The gist of the method:
as §1

Series [10] in a line: Mean resident time (0 to t) in Sprague-Dawley rat at 1 mg/kg, iv by LC/MS/MS analysis. The conditions noted are these: in vivo. It is filed as ADME, organism-based. The gist of the method: as §1
Series [11] can be described thus: Apparent volume of distribution in Sprague-Dawley rat at 1 mg/kg, iv by LC/MS/MS analysis. The conditions noted are these: in vivo.
A short description of series [12]: Cmax in Sprague-Dawley rat at 1 mg/kg, iv by LC/MS/MS analysis. It is filed as ADME, organism-based. On the set-up: dose 1 mg/kg, route intravenous. Particulars: in vivo. The gist of the method:
as §1

Each structure is given as a SMILES string.

One may read the IC50 as the concentration that gives 50% inhibition. With `Cc1ccc(CN(C)C)cc1NC(=O)c1ccc(Nc2ncc(F)c(-c3ccc(OC(F)(F)F)cc3)n2)cc1`, in series [1], the IC50 came out at 3.19 nM.

Usually half-life stands for how long it takes for the measured level to halve. A higher half-life goes with slow loss. Broadly, the MRT last is a mean duration of stay, worked out from the concentration-time curve. The term CL/F denotes clearance divided by bioavailability, as obtained after extravascular dosing. One may read the AUC(0-t) as exposure summed from dosing to a finite time, without extrapolation to infinity. Low readings indicate low exposure, high ones high exposure. In general, Cmax refers to the maximum level reached in the sampled fluid or tissue. In turn, `Cc1ccc(CN2CCOCC2)cc1NC(=O)c1ccc(Nc2nccc(-c3ccc(OC(F)(F)F)cc3)n2)cn1` had a half-life in series [2] of 334 min. Besides, the MRT last in [3] stood at 4.83 h. Besides, the CL/F in [4] is 123 mL/min/kg. Also, the “Vd(app)” value in the series with Rattus norvegicus was found to be 59601.85 mL/kg. For the same compound, in series [5], the AUC(0-t) stood at 660 ng·h/mL. In addition, the IC50 in series [1] came to 0.69 nM. The concentration in series [6] peaked (Cmax) at 137 ng/mL.

On to `CCN(CC)Cc1ccc(C)c(NC(=O)c2ccc(Nc3ncc(F)c(-c4ccc(OC(F)(F)F)cc4)n3)cc2)c1`, for which half-maximal inhibition in series [1] (IC50) required 2.56 nM.

The term clearance denotes the rate of elimination divided by the concentration. Lower therefore signals a low capacity for elimination. In turn, `Cc1ccc(CN2CCOCC2)cc1NC(=O)c1ccc(Nc2ncc(F)c(-c3ccc(OC(F)(F)F)cc3)n2)nc1` gave a clearance in series [7] of 26.4 mL/min/kg. Besides, the AUC(0-t) in series [8] was found to be 625 ng·h/mL. In series [9], this compound showed a half-life of 121 min. Moreover, the MRT last in [10] was 1.98 h. For the same compound, the Vd in series [11] was 4.62 L/kg. This compound showed a Cmax in series [12] of 770 ng/mL. Moreover, in series [1], the IC50 was 0.78 nM.

In turn, `CCN(CC)Cc1ccc(C)c(NC(=O)c2ccc(Nc3nccc(-c4ccc(OC(F)(F)F)cc4)n3)cc2)c1` had an IC50 in series [1] of 2.31 nM.

With `Cc1ccc(CN2CCOCC2)cc1NC(=O)c1ccc(Nc2ncc(C3CC3)c(-c3ccc(OC(F)(F)F)cc3)n2)cc1`, 11.9 nM corresponded to half-maximal inhibition in series [1] (IC50).

In turn, `Cc1ccc(CN2CCN(C)CC2)cc1NC(=O)c1ccc(Nc2ncc(F)c(-c3ccc(OC(F)(F)F)cc3)n2)cc1` yielded an IC50 in series [1] of 2.84 nM.

Take `Cc1ccc(CN2CCOCC2)cc1NC(=O)c1ccc(Nc2ncc(F)c(-c3ccc(OC(F)(F)F)cc3)n2)cn1`: the half-life is 434 min in series [2] and 531 min in series [9]. The same compound gave a clearance in series [7] of 8.37 mL/min/kg. Further, the MRT last in [3] worked out at 7.74 h; in series [10] it was 4.23 h. The compound further had a CL/F in series [4] of 80.8 mL/min/kg. Also, the AUC(0-t) is 1890 ng·h/mL in series [8] and 923 ng·h/mL in series [5]. The Vd in [11] stood at 6.28 L/kg. Also, the “Vd(app)” value with Rattus norvegicus was 50455.46 mL/kg. For the same compound, the values for the Cmax in series [12] and in series [6] were 3140 ng/mL and 86.6 ng/mL, respectively. In series [1], this compound registered a half-inhibitory concentration (IC50) of 1.14 nM.

As to `Cc1ccc(CN2CCCCC2)cc1NC(=O)c1ccc(Nc2nccc(-c3ccc(OC(F)(F)F)cc3)n2)cc1`, in [1], the midpoint of inhibition, the IC50, lay at 2.68 nM.
